# Measurements taken from ChEMBL document CHEMBL3045116, “Synthesis and biological evaluation of 2-(5-substituted-1-((diethylamino)methyl)-2-oxoindolin-3-ylidene)-N-substituted-hydrazinecarbothioamides” (Med Chem Res, 2013).
# Assays:
# Coxsackievirus B4 [1] = experiment: Antiviral activity against Human coxsackievirus B4 infected human HeLa cells assessed as reduction of virus-induced cytopathic effect after 3 days by colorimetric formazan-based MTS assay; assay type: functional, organism-based; conditions: Enterovirus B, 72 h
# In short: (§1)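 Confluent cell monolayers were infected with 100 CCID50 of virus, and serial dilutions of compound were added at the time of infection.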
# Human alphaherpesvirus 1 [2] = experiment: Antiviral activity against Human herpesvirus 1 strain KOS infected human HEL cells assessed as reduction of virus-induced cytopathic effect after 3 days by colorimetric formazan-based MTS assay; assay type: functional, organism-based; conditions: Human alphaherpesvirus 1, KOS, 72 h; in short: as §1
# [3] = system: Mammalian orthoreovirus 1; experiment: Antiviral activity against Mammalian orthoreovirus 1 infected African green monkey Vero cells assessed as reduction of virus-induced cytopathic effect after 3 days by colorimetric formazan-based MTS assay; assay type: functional, organism-based; conditions: Mammalian orthoreovirus 1, Vero, 72 h
# In short: (§2)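 Cells grown to confluency in 96-well plates ([…], Vero for lines 9–10) were infected with 100 CCID50 of virus, and serial compound dilutions were added at infection. Plates were incubated at 37 °C for 3 days, until complete CPE appeared in untreated virus controls.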
# MDCK = experiment: (§3) Cytotoxicity against MDCK cells assessed as change in cellular morphology; assay type: cell-based, Canis lupus familiaris; conditions: dog, mdck
# In short: (§4)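 Uninfected cells were exposed to compound in parallel with the antiviral cultures. The read-out is the minimum cytotoxic concentration that causes a microscopically detectable alteration of normal cell morphology.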
# [4] = as §3; assay type: cell-based, Canis lupus familiaris; conditions: dog, MDCK cells; in short: as §4
# [5] = system: Feline infectious peritonitis virus; experiment: Antiviral activity against Feline Infectious peritonitis virus infected cat CRFK cells assessed as reduction of virus-induced cytopathic effect after 3 days by colorimetric formazan-based MTS assay; assay type: functional, organism-based; conditions: Alphacoronavirus 1, CRFK, 72 h; in short: as §1
# Klebsiella pneumoniae = experiment: Antibacterial activity against Klebsiella pneumoniae assessed as growth inhibition at 50 ug/ml by cup-plate method (reference value: 8 to 10 mm); assay type: functional; conditions: read-out: DIZ
# [6] = Inhibition of beta lactamase assessed as increase in time taken for iodine decolorization relative to control; parameters: concentration or dose not given beside the values; conditions: concentration not given here
# [7] = Cytotoxicity against Chlorocebus aethiops (African green monkey) Vero cells assessed as change in cellular morphology; assay type: cell-based; conditions: chlorocebus sabaeus
# Influenza A virus = experiment: Antiviral activity against Unidentified Influenza A virus (H1N1) infected MDCK cells assessed as reduction of virus-induced cytopathic effect after 3 days by colorimetric formazan-based MTS assay; assay type: functional, organism-based; conditions: 72 h; in short: as §1
# Influenza A virus H3N2 = experiment: Antiviral activity against Influenza A virus H3N2 infected MDCK cells assessed as reduction of virus-induced cytopathic effect after 3 days by colorimetric formazan-based MTS assay; assay type: functional, organism-based; conditions: 72 h; in short: as §1
# Influenza B virus = experiment: Antiviral activity against Influenza B virus infected in MDCK cells assessed as reduction of virus-induced cytopathic effect after 3 days by colorimetric formazan-based MTS assay; assay type: functional, organism-based; conditions: 72 h; in short: as §1
# Candida albicans = experiment: Antifungal activity against Candida albicans assessed as growth inhibition at 50 ug/ml by cup-plate method (reference value: 8 to 10 mm); assay type: functional; conditions: read-out: DIZ
# Punta Toro virus = experiment: Antiviral activity against Punta Toro virus infected in African green monkey Vero cells assessed as reduction of virus-induced cytopathic effect after 3 days by colorimetric formazan-based MTS assay; assay type: functional, organism-based; conditions: 72 h; in short: as §1
# [8] = system: Respiratory syncytial virus; experiment: Antiviral activity against Respiratory syncytial virus infected human HeLa cells assessed as reduction of virus-induced cytopathic effect after 3 days by colorimetric formazan-based MTS assay; assay type: functional, organism-based; conditions: 72 h; in short: as §1
# Salmonella typhi = experiment: Antibacterial activity against Salmonella enterica subsp. enterica serovar Typhi assessed as growth inhibition at 50 ug/ml by cup-plate method (reference value: 8 to 10 mm); assay type: functional; conditions: read-out: DIZ
# HeLa = experiment: (§5) Cytotoxicity against Homo sapiens (human) HeLa cells assessed as change in cellular morphology; assay type: cell-based; conditions: hela; in short: as §4
# [9] = as §5; assay type: cell-based; conditions: HeLa cells; in short: as §4
# Vaccinia virus = experiment: Antiviral activity against Vaccinia virus infected human HEL cells assessed as reduction of virus-induced cytopathic effect after 3 days by colorimetric formazan-based MTS assay; assay type: functional, organism-based; conditions: Orthopoxvirus vaccinia, 72 h; in short: as §1
# Staphylococcus aureus = experiment: Antibacterial activity against Staphylococcus aureus assessed as growth inhibition at 50 ug/ml by cup-plate method (reference value: 8 to 10 mm); assay type: functional; conditions: read-out: DIZ
# Escherichia coli = experiment: Antibacterial activity against Escherichia coli assessed as growth inhibition at 50 ug/ml by cup-plate method (reference value: 8 to 10 mm); assay type: functional; conditions: read-out: DIZ
# [10] = system: Vesicular stomatitis virus; experiment: Antiviral activity against Vesicular stomatitis virus infected human HeLa cells assessed as reduction of virus-induced cytopathic effect after 3 days by colorimetric formazan-based MTS assay; assay type: functional, organism-based; conditions: 72 h; in short: as §1
# Aspergillus niger = experiment: Antifungal activity against Aspergillus niger assessed as growth inhibition at 50 ug/ml by cup-plate method (reference value: 8 to 10 mm); assay type: functional; conditions: read-out: DIZ
# [11] = Cytotoxicity against Felis catus (cat) CRFK cells assessed as change in cellular morphology; assay type: cell-based; conditions: crfk; in short: as §4
# Bacillus subtilis = experiment: Antibacterial activity against Bacillus subtilis assessed as growth inhibition at 50 ug/ml by cup-plate method (reference value: 8 to 10 mm); assay type: functional; conditions: read-out: DIZ
# Human alphaherpesvirus 1 [12] = experiment: Antiviral activity against acyclovir-resistant thymidine kinase negative Human herpesvirus 1 strain KOS infected human HEL cells assessed as reduction of virus-induced cytopathic effect after 3 days by colorimetric formazan-based MTS assay; assay type: functional, organism-based; conditions: Human alphaherpesvirus 1, KOS, 72 h; in short: as §1
# Human alphaherpesvirus 2 = experiment: Antiviral activity against Human herpesvirus 2 strain G infected human HEL cells assessed as reduction of virus-induced cytopathic effect after 3 days by colorimetric formazan-based MTS assay; assay type: functional, organism-based; conditions: Human alphaherpesvirus 2, strain G, 72 h; in short: as §1
# Proteus vulgaris = experiment: Antibacterial activity against Proteus vulgaris assessed as growth inhibition at 50 ug/ml by cup-plate method (reference value: 8 to 10 mm); assay type: functional; conditions: read-out: DIZ
# Coxsackievirus B4 [13] = experiment: Antiviral activity against Human coxsackievirus B4 infected African green monkey Vero cells assessed as reduction of virus-induced cytopathic effect after 3 days by colorimetric formazan-based MTS assay; assay type: functional, organism-based; conditions: Enterovirus B, 72 h; in short: as §1
# [14] = Inhibition of beta lactamase assessed as time for decolorization of iodine (reference value: 79.5 secs)
# Felid alphaherpesvirus 1 = experiment: Antiviral activity against Felid herpesvirus 1 infected cat CRFK cells assessed as reduction of virus-induced cytopathic effect after 3 days by colorimetric formazan-based MTS assay; assay type: functional, organism-based; conditions: Felid alphaherpesvirus 1, CRFK, 72 h; in short: as §2
# [15] = Cytotoxicity against Homo sapiens (human) HEL cells assessed as change in cellular morphology; assay type: cell-based
# CCRF-CEM = experiment: Cytotoxicity against Homo sapiens (human) CEM cells assessed as growth inhibition after 72 hr by coulter counter analysis; assay type: functional, cell-based
# In short: (§6)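 Cells in growth medium were allowed to proliferate with variable compound amounts at 37 °C in a humidified CO2 atmosphere. Incubation ran 48 h for L1210, 72 h for CEM and 96 h for HeLa. Cells were then counted with a Coulter counter.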
# Human respirovirus 3 = experiment: Antiviral activity against Human parainfluenza virus 3 infected African green monkey Vero cells assessed as reduction of virus-induced cytopathic effect after 3 days by colorimetric formazan-based MTS assay; assay type: functional, organism-based; conditions: Human respirovirus 3, Vero, 72 h; in short: as §2
# [16] = system: Vesicular stomatitis virus; experiment: Antiviral activity against Vesicular stomatitis virus infected human HEL cells assessed as reduction of virus-induced cytopathic effect after 3 days by colorimetric formazan-based MTS assay; assay type: functional, organism-based; conditions: 72 h; in short: as §1
# L1210 = experiment: Cytotoxicity against Mus musculus (mouse) L1210 cells assessed as growth inhibition after 48 hr by coulter counter analysis; assay type: functional, cell-based; conditions: L1210, 48 h; in short: as §6
# Respirovirus muris = experiment: Antiviral activity against Sendai virus infected African green monkey Vero cells assessed as reduction of virus-induced cytopathic effect after 3 days by colorimetric formazan-based MTS assay; assay type: functional, organism-based; conditions: 72 h
SMILES,EC50 (Coxsackievirus B4 [1]) [µM],EC50 (Human alphaherpesvirus 1 [2]) [µM],EC50 [3] [µM],CC50 (MDCK) [µM],MCC [4] [µM],EC50 [5] [µM],zone of inhibition at 50 µg/mL (Klebsiella pneumoniae) [mm],inhibition [6] [%],MCC [7] [µM],EC50 (Influenza A virus) [µM],EC50 (Influenza A virus H3N2) [µM],EC50 (Influenza B virus) [µM],zone of inhibition at 50 µg/mL (Candida albicans) [mm],EC50 (Punta Toro virus) [µM],EC50 [8] [µM],zone of inhibition at 50 µg/mL (Salmonella typhi) [mm],CC50 (HeLa) [µM],MCC [9] [µM],EC50 (Vaccinia virus) [µM],zone of inhibition at 50 µg/mL (Staphylococcus aureus) [mm],other results
CCN(CC)CN1C(=O)/C(=N/NC(=S)Nc2ccc(OC)cc2)c2ccccc21,> 4,> 20,> 0.8,9.2,4,> 0.8,11,35.7,4,> 0.8,> 0.8,> 0.8,11,> 0.8,> 4,21,> 100,≥ 4,> 20,11,zone of inhibition at 50 µg/mL (Escherichia coli): 11 mm; EC50 [10]: > 4 µM; zone of inhibition at 50 µg/mL (Aspergillus niger): 11 mm; CC50 [11]: 3.5 µM; zone of inhibition at 50 µg/mL (Bacillus subtilis): 11 mm; EC50 (Human alphaherpesvirus 1 [12]): > 20 µM; EC50 (Human alphaherpesvirus 2): > 20 µM; zone of inhibition at 50 µg/mL (Proteus vulgaris): 21 mm; EC50 (Coxsackievirus B4 [13]): > 0.8 µM; TIME [14]: 0.0343 h; EC50 (Felid alphaherpesvirus 1): > 0.8 µM; MCC [15]: 100 µM; IC50 (CCRF-CEM): 1.9 µM; EC50 (Human respirovirus 3): > 0.8 µM; EC50 [16]: > 20 µM; IC50 (L1210): 2.4 µM; EC50 (Respirovirus muris): > 0.8 µM
CCN(CC)CN1C(=O)/C(=N/NC(N)=S)c2cc(Cl)ccc21,> 100,> 100,> 100,78.3,100,> 100,11,34.6,> 100,> 20,> 20,> 20,11,> 100,> 100,11,> 100,> 100,20,21,zone of inhibition at 50 µg/mL (Escherichia coli): 11 mm; EC50 [10]: > 100 µM; zone of inhibition at 50 µg/mL (Aspergillus niger): 11 mm; CC50 [11]: > 100 µM; zone of inhibition at 50 µg/mL (Bacillus subtilis): 11 mm; EC50 (Human alphaherpesvirus 1 [12]): > 100 µM; EC50 (Human alphaherpesvirus 2): > 100 µM; zone of inhibition at 50 µg/mL (Proteus vulgaris): 11 mm; EC50 (Coxsackievirus B4 [13]): > 100 µM; TIME [14]: 0.0338 h; EC50 (Felid alphaherpesvirus 1): > 100 µM; MCC [15]: > 100 µM; IC50 (CCRF-CEM): 71 µM; EC50 (Human respirovirus 3): > 100 µM; EC50 [16]: > 100 µM; IC50 (L1210): 148 µM; EC50 (Respirovirus muris): > 100 µM
CCN(CC)CN1C(=O)/C(=N/NC(=S)Nc2ccc(C)cc2)c2cc(Cl)ccc21,> 4,> 20,> 4,11.3,4,> 4,11,34.1,≥ 4,> 0.8,> 0.8,> 0.8,11,> 4,> 4,11,> 100,≥ 4,> 20,11,zone of inhibition at 50 µg/mL (Escherichia coli): 21 mm; EC50 [10]: > 4 µM; zone of inhibition at 50 µg/mL (Aspergillus niger): 11 mm; CC50 [11]: 17.5 µM; zone of inhibition at 50 µg/mL (Bacillus subtilis): 11 mm; EC50 (Human alphaherpesvirus 1 [12]): > 20 µM; EC50 (Human alphaherpesvirus 2): > 20 µM; zone of inhibition at 50 µg/mL (Proteus vulgaris): 11 mm; EC50 (Coxsackievirus B4 [13]): > 4 µM; TIME [14]: 0.0335 h; EC50 (Felid alphaherpesvirus 1): > 4 µM; MCC [15]: 100 µM; IC50 (CCRF-CEM): 4.6 µM; EC50 (Human respirovirus 3): > 4 µM; EC50 [16]: > 20 µM; IC50 (L1210): 9.5 µM; EC50 (Respirovirus muris): > 4 µM
